The subject of the assay is Human rhinovirus sp. As to the kind of experiment: Concentration inhibiting 50% of the serotypes tested to 50% of the viral concentration of untreated controls following 72 hr of exposure. The format is functional. Summed up:
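Tissue culture infectious dose (TCID50) assay against a panel of 10 human rhinovirus serotypes. For each serotype, the viral concentration was compared with untreated controls after 72 h of compound exposure. MIC50 is the compound concentration at which half of the serotypes tested are reduced to 50% of the untreated-control viral concentration.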

Results on five compounds are retold here after ChEMBL document CHEMBL1128473, “[(Biaryloxy)alkyl]isoxazoles: picornavirus inhibitors” (J Med Chem, 1995).

Molecules are shown by their SMILES. In brackets after ≈: the same amount, converted by molar mass.

Regarding `Cc1cc(CCCOc2c(C)cc(-c3ccccc3F)cc2C)on1`, the MIC50 came out at 0.11 µM (≈ 0.0373 µg/mL). The same measure for `COc1ccc(-c2cc(C)c(OCCCc3cc(C)no3)c(C)c2)cc1`: 0.28 µM (≈ 0.0984 µg/mL); for `Cc1cc(CCCOc2c(C)cc(-c3ccc(F)c(F)c3)cc2C)on1`: 0.16 µM (≈ 0.0572 µg/mL). As to `Cc1cc(CCCOc2c(C)cc(-c3cccc(Cl)c3)cc2C)on1`, the MIC50 stood at 0.27 µM (≈ 0.0961 µg/mL). In turn, `Cc1cc(CCCOc2c(C)cc(-c3ccc(O)cc3)cc2C)on1` registered an MIC50 of 0.77 µM (≈ 0.26 µg/mL).
